{
  "source": "ChEMBL document CHEMBL3351699",
  "about": "“Diarylthiazole: an antimycobacterial scaffold potentially targeting PrrB-PrrA two-component system” (J Med Chem, 2014)",
  "key": {"[1]": {"test_system": "Mycobacterium tuberculosis", "assay": "Induction of prrA gene expression in Mycobacterium tuberculosis H37Rv ATCC 27294 at 7.5 ug/mL incubated for 4 hrs by DNA microarray analysis", "format": "functional", "method_in_brief": "(§1)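 Total RNA was isolated from treated Mtb cells and analysed by DNA microarray. RNA from an untreated Mtb culture served as the control, and expression was reported as mean fold change relative to that untreated control.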"}, "[2]": {"target": "T1, Enoyl-[acyl-carrier-protein] reductase [NADH] (Mycobacterium tuberculosis, UniProt P9WGR1)", "T1 sequence (P9WGR1 whole entry)": "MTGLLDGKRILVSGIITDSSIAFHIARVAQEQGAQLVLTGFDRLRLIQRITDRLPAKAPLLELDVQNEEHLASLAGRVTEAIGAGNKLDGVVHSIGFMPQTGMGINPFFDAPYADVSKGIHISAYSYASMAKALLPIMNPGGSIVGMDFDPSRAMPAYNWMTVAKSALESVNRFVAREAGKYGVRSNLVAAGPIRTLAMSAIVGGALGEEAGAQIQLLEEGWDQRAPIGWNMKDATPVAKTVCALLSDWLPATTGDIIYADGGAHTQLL", "assay": "Inhibition of Mycobacterium tuberculosis InhA using NADH and dodecyl coA substrate by LC-MS/MS method"}, "[3]": {"test_system": "Mycobacterium tuberculosis", "assay": "Reduction in aminoacyl t-RNA synthetases gene expression in Mycobacterium tuberculosis H37Rv ATCC 27294 at 7.5 ug/mL incubated for 4 hrs by DNA microarray analysis", "format": "functional, organism-based", "method_in_brief": "(§2)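 Total RNA was isolated from compound-treated Mtb cultures and hybridised on DNA microarrays, with RNA from an untreated Mtb culture as the control.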"}, "[4]": {"test_system": "Mycobacterium tuberculosis", "assay": "Ratio of MBC for Mycobacterium tuberculosis H37Rv ATCC 27294 to MIC for Mycobacterium tuberculosis H37Rv ATCC 27294", "format": "functional"}, "[5]": {"test_system": "Mycobacterium tuberculosis", "assay": "Induction of anaerobic state electron transport chain maintenance related gene expression in Mycobacterium tuberculosis H37Rv ATCC 27294 at 7.5 ug/mL incubated for 4 hrs by DNA microarray analysis", "format": "functional, organism-based", "method_in_brief": "as §2"}, "[6]": {"test_system": "Mycobacterium tuberculosis", "assay": "Induction of oxido-reductases gene expression in Mycobacterium tuberculosis H37Rv ATCC 27294 at 7.5 ug/mL incubated for 4 hrs by DNA microarray analysis", "format": "functional, organism-based", "method_in_brief": "as §2"}, "[7]": {"test_system": "Mycobacterium tuberculosis", "assay": "Bactericidal activity against Mycobacterium tuberculosis H37Rv ATCC 27294 after 5 days by microdilution method", "format": "functional", "details": "H37Rv ATCC 27294, 120 h"}, "[8]": {"test_system": "Mycobacterium tuberculosis", "assay": "Antimicrobial activity against Mycobacterium tuberculosis H37Rv ATCC 27294 assessed as growth inhibition after 5 days by microdilution method", "format": "functional", "details": "H37Rv ATCC 27294, 120 h"}, "[9]": {"test_system": "Mycobacterium tuberculosis", "assay": "Induction of prrB gene expression in Mycobacterium tuberculosis H37Rv ATCC 27294 at 7.5 ug/mL incubated for 4 hrs by DNA microarray analysis", "format": "functional", "method_in_brief": "as §1"}, "[10]": {"test_system": "Mycobacterium tuberculosis", "assay": "Reduction in protein synthesis related gene expression in Mycobacterium tuberculosis H37Rv ATCC 27294 at 7.5 ug/mL incubated for 4 hrs by DNA microarray analysis", "format": "functional, organism-based", "method_in_brief": "as §2"}, "[11]": {"test_system": "Mycobacterium tuberculosis", "assay": "Reduction in RNA metabolism related gene expression in Mycobacterium tuberculosis H37Rv ATCC 27294 at 7.5 ug/mL incubated for 4 hrs by DNA microarray analysis", "format": "functional, organism-based", "method_in_brief": "as §2"}, "[12]": {"test_system": "Mycobacterium tuberculosis", "assay": "Induction of fumarate reductase gene expression in Mycobacterium tuberculosis H37Rv ATCC 27294 at 7.5 ug/mL incubated for 4 hrs by DNA microarray analysis", "format": "functional, organism-based", "method_in_brief": "as §2"}, "[13]": {"test_system": "Mycobacterium tuberculosis", "assay": "Antimicrobial activity against Mycobacterium tuberculosis H37Rv ATCC 27294 assessed as reduction in bacterial count relative to untreated control", "format": "functional", "method_in_brief": "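About 10⁶ Mtb cells/mL exposed to compound for 10 days; viable count read as Log₁₀ CFU/mL reduction versus untreated controls.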"}, "[14]": {"test_system": "Mycobacterium tuberculosis", "assay": "Antimicrobial activity against Mycobacterium tuberculosis H37Rv ATCC 27294 infected in human THP1 cells assessed as reduction in bacterial count at 2 times MIC relative to untreated control", "format": "functional, THP-1"}, "[15]": {"test_system": "Mycobacterium tuberculosis", "assay": "Induction of fatty acid metabolism related gene expression in Mycobacterium tuberculosis H37Rv ATCC 27294 at 7.5 ug/mL incubated for 4 hrs by DNA microarray analysis", "format": "functional, organism-based", "method_in_brief": "as §2"}, "[16]": {"assay": "Solubility of the compound", "format": "physicochemical"}, "[17]": {"test_system": "Mycobacterium tuberculosis", "assay": "Reduction in ribosomal protein synthesis related gene expression in Mycobacterium tuberculosis H37Rv ATCC 27294 at 7.5 ug/mL incubated for 4 hrs by DNA microarray analysis", "format": "functional, organism-based", "method_in_brief": "as §2"}, "[18]": {"test_system": "Mycobacterium tuberculosis", "assay": "Reduction in RNA polymerase subunits gene expression in Mycobacterium tuberculosis H37Rv ATCC 27294 at 7.5 ug/mL incubated for 4 hrs by DNA microarray analysis", "format": "functional, organism-based", "method_in_brief": "as §2"}, "[19]": {"test_system": "Mycobacterium tuberculosis", "assay": "Induction of nitrate reductase gene expression in Mycobacterium tuberculosis H37Rv ATCC 27294 at 7.5 ug/mL incubated for 4 hrs by DNA microarray analysis", "format": "functional, organism-based", "method_in_brief": "as §2"}, "[20]": {"test_system": "Mycobacterium tuberculosis", "assay": "Reduction in sigma factors gene expression in Mycobacterium tuberculosis H37Rv ATCC 27294 at 7.5 ug/mL incubated for 4 hrs by DNA microarray analysis", "format": "functional, organism-based", "method_in_brief": "as §2"}, "[21]": {"test_system": "Mycobacterium tuberculosis", "assay": "Induction of cytochrome ubiquinol oxidase gene expression in Mycobacterium tuberculosis H37Rv ATCC 27294 at 7.5 ug/mL incubated for 4 hrs by DNA microarray analysis", "format": "functional, organism-based", "method_in_brief": "as §2"}},
  "note": "The source made the active and inactive calls. The rule behind the calls is not given here.",
  "data": [
    {"molecule": "CCCc1cc(-c2nc(-c3ccncc3)cs2)ccn1", "values": [
      {"measurement": "fold change (FC)", "setting": "[1]", "value": 0.7},
      {"measurement": "IC50", "setting": "[2]", "value": "> 50", "unit": "µM"},
      {"measurement": "Activity", "setting": "[3]", "value": "Active"},
      {"measurement": "Ratio", "setting": "[4]", "value": 2},
      {"measurement": "Activity", "setting": "[5]", "value": "Active"},
      {"measurement": "Activity", "setting": "[6]", "value": "Active"},
      {"measurement": "MBC", "setting": "[7]", "value": 0.8, "unit": "µg/mL"},
      {"measurement": "MIC80", "setting": "[8]", "value": 0.4, "unit": "µg/mL"},
      {"measurement": "fold change (FC)", "setting": "[9]", "value": 0.7},
      {"measurement": "Activity", "setting": "[10]", "value": "Active"},
      {"measurement": "Activity", "setting": "[11]", "value": "Active"},
      {"measurement": "Activity", "setting": "[12]", "value": "Active"},
      {"measurement": "log10CFU/ml", "setting": "[13]", "value": 3},
      {"measurement": "log10CFU/ml", "setting": "[14]", "value": 1.5},
      {"measurement": "Activity", "setting": "[15]", "value": "Active"},
      {"measurement": "solubility", "setting": "[16]", "value": 91.5, "unit": "µM"},
      {"measurement": "Activity", "setting": "[17]", "value": "Active"},
      {"measurement": "Activity", "setting": "[18]", "value": "Active"},
      {"measurement": "Activity", "setting": "[19]", "value": "Active"},
      {"measurement": "Activity", "setting": "[20]", "value": "Active"},
      {"measurement": "Activity", "setting": "[21]", "value": "Active"}
    ]}
  ]
}
